Molecules are shown by their SMILES. Some results are limits rather than exact numbers.

Series [1] in a line: Cardiotoxicity in Wistar rat langendorff isolated heart model assessed as decrease in perfusion pressure perfused for 5 mins measured for 1 min. It is filed as toxicity, tissue-based.
A short description of series [2]: Apparent intrinsic clearance in human liver microsomes. It is filed as ADME, microsome. To be noted: read-out: CLH. In general terms: Liver microsomes are a subcellular fraction often used to study metabolism.
A short description of series [3]: Cardiotoxicity in Wistar rat langendorff isolated heart model assessed as decrease in contractility perfused for 5 mins measured for 1 min. It counts as toxicity, tissue-based.
Series [4] in a line: Cardiotoxicity in Wistar rat langendorff isolated heart model assessed as decrease in left ventricle pressure perfused for 5 mins measured for 1 min. It is filed as toxicity, tissue-based.
Series [5] concerns the target Gamma-secretase. The experiment in a line: Modulation of gamma-secretase (unknown origin) expressed in CHO cells co-expressing human wild type APP assessed as reduction in amyloid beta 42 levels after 24 hrs by ELISA. It counts as cell-based. (In general: ELISA stands for enzyme-linked immunosorbent assay.)
For series [6], the system named is Rattus norvegicus. The experiment in a line: Unbound Cmax in Sprague-Dawley rat at 30 mg/kg administered via oral gavage measured at 1 to 24 hrs post dose. Conditions: in vivo. It is filed as ADME, organism-based. The procedure, abridged:
(§1)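 Single escalating oral gavage doses given to Sprague-Dawley rats, 3/sex/dose. Suspension in 0.5% methylcellulose with 0.1% Polysorbate 80, dosed at 10 mL/kg. […] Clinical signs also monitored.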

Series [7] has as its system MDR1 (P-gp), human. The experiment in a line: in vitro. Conditions: dog, MDCK-MDR1.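 Note: transwell permeability assay, efflux ratio of apparent permeability, compound tested at 2 µM over 5 h.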
Series [8] deals with Rattus norvegicus. The experiment in a line: Toxicity in Sprague-Dawley rat assessed as lethality at 30 mg/kg administered via oral gavage. It is filed as organism-based. Conditions: in vivo. The procedure, abridged:
(§2)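 Single escalating oral gavage doses given to Sprague-Dawley rats, 3 per sex per dose. Suspension in 0.5% methylcellulose with 0.1% Polysorbate 80, dosed at 10 mL/kg. Clinical signs watched continuously for the first several hours and/or intermittently through the dosing day. Plasma drug levels sampled at 1, 4, 8 and 24 h post-dose. Lethality scored per group of 6.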

Series [9] can be described thus: Ratio of IC50 for decrease in contractility of Wistar rat langendorff isolated heart model to fCmax in Sprague-Dawley rat at 30 mg/kg administered via oral gavage. It is filed as organism-based. To be noted: in vivo.
Series [10] can be described thus: Total Cmax in Sprague-Dawley rat at 30 mg/kg administered via oral gavage measured at 1 to 24 hrs post dose. It is filed as ADME, organism-based. Details: dose 30 mg/kg, route oral. To be noted: in vivo. The procedure, abridged:
as §1

A short description of series [11]: Total Cmax in Sprague-Dawley rat at 300 mg/kg administered via oral gavage measured at 1 to 24 hrs post dose. It counts as ADME, organism-based. Details: dose 300 mg/kg, route oral. Conditions: in vivo.
Series [12] deals with Rattus norvegicus. Description: Toxicity in Sprague-Dawley rat assessed as lethality at 300 mg/kg administered via oral gavage. It is filed as organism-based. To be noted: in vivo.
Series [13] in a line: Unbound brain concentration in Sprague-Dawley rat at 10 mg/kg, po. To be noted: in vivo. It is filed as ADME, organism-based.
A short description of series [14]: Unbound brain concentration in Sprague-Dawley rat at 40 mg/kg, po. It counts as ADME, organism-based. Conditions: in vivo.
Series [15] has as its system Rattus norvegicus. Description: Unbound Cmax in Sprague-Dawley rat at 300 mg/kg administered via oral gavage measured at 1 to 24 hrs post dose. It is filed as ADME, organism-based. To be noted: in vivo.
Series [16] can be described thus: Clearance in rat at 1 mg/kg, iv. It counts as ADME, organism-based. To be noted: in vivo.
A short description of series [17]: Fraction unbound in rat plasma. It is filed as ADME, cell-free.
In series [18] the test system is Rattus norvegicus. The experiment in a line: Reduction of amyloid beta 42 levels in Sprague-Dawley rat at 40 mg/kg, po measured at 4 hrs by DELFIA analysis relative to control. Details: scale not given: the % may be the effect or the level left. It counts as functional. In a few lines:
(§3)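 Male Sprague-Dawley rats (254-326 g) dosed orally with vehicle or 10 or 40 mg/kg. Brains taken at 1, 4, 8, 11, 16 and 20 h post-dose, 4 rats per group. Homogenized in 0.4% DEA/50 mM NaCl, held overnight at 4 °C, spun at 135,000xg for 1 h. Supernatant cleaned by solid-phase extraction and concentrated; Aβ42 read by DELFIA as % change vs vehicle.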

Series [19] is described as follows: Ratio of drug level in brain to plasma in rat at 5 mg/kg, sc measured at 1 to 7 hrs. It counts as ADME, organism-based. To be noted: brain and plasma, read-out: BPR.
For series [20], the system named is Rattus norvegicus. The experiment in a line: Reduction of amyloid beta 42 levels in Sprague-Dawley rat at unbound brain concentration administered 10 mg/kg, po by DELFIA analysis relative to control. It is filed as functional.
A short description of series [21]: Fraction unbound in rat brain. It counts as ADME, tissue-based.
The nature of series [22]: Oral bioavailability in rat at 5 mg/kg. To be noted: in vivo. It counts as ADME, organism-based.
Series [23] relates to Rattus norvegicus. Description: Reduction of amyloid beta 42 levels in Sprague-Dawley rat at 10 mg/kg, po measured at 4 hrs by DELFIA analysis relative to control. It is filed as functional. Also noted: scale not given: the % may be the effect or the level left. The procedure, abridged:
as §3

Series [24] can be described thus: Half life in rat at 1 mg/kg, iv. To be noted: in vivo. It counts as ADME, organism-based.
Series [25] deals with Rattus norvegicus. Description: Unbound Cmax in Sprague-Dawley rat at 100 mg/kg administered via oral gavage measured at 1 to 24 hrs post dose. To be noted: in vivo. It counts as ADME, organism-based. The procedure, abridged:
as §1

Series [26] concerns Rattus norvegicus. The experiment in a line: Toxicity in Sprague-Dawley rat assessed as lethality at 100 mg/kg administered via oral gavage. It counts as organism-based. To be noted: in vivo. The procedure, abridged:
as §2

The nature of series [27]: Total Cmax in Sprague-Dawley rat at 100 mg/kg administered via oral gavage measured at 1 to 24 hrs post dose. Details: dose 100 mg/kg, route oral. To be noted: in vivo. It counts as ADME, organism-based. In a few lines: as §1
Series [28] can be described thus: Ratio of IC50 for decrease in contractility of Wistar rat langendorff isolated heart model to fCmax in Sprague-Dawley rat at 100 mg/kg administered via oral gavage. It counts as organism-based. Conditions: in vivo.

In general, EC50 refers to the concentration giving half of the maximal effect. As a reminder, the IC50 is the concentration at which inhibition is half-maximal. One may read the efflux ratio as the permeability from basolateral to apical divided by that in the opposite direction, in the common usage. A word on the Cmax: it is the maximum level reached in the sampled fluid or tissue. For `Cc1cn(-c2ccc3n(c2=O)CCN([C@@H](C)C2=CC(C)(C)Oc4ccc(C(F)(F)F)cc42)C3=O)cn1`, the EC50 at 5 min in series [1] came out at 0.576 µM. In addition, the microsomal CLint in [2] was determined as 14.3 µL/min/mg. The IC50 at 5 min is 1.35 µM in series [3] and 1.03 µM in [4]. In [5], the IC50 stood at 0.0049 µM. Besides, the fCmax in series [6] is on record as 205 nM. Further, the efflux ratio at 5 h, 2 µM in series [7] was 1.9. The Activity result in [8] was “Toxic”. In addition, in series [9], the Ratio worked out at 6.6. For the same compound, the peak level in series [10] (Cmax) was 5.84 µM.
For the compound `Cc1cn(-c2ccc3n(c2=O)CCN(C[C@@]24C[C@@H]2COc2cc(C(F)(F)F)ccc24)C3=O)cn1`, the microsomal CLint in series [2] was 14.6 µL/min/mg. Besides, the IC50 in series [5] was 0.052 µM. The efflux ratio at 5 h, 2 µM in series [7] came out at 1.7.
By clearance is commonly meant a measure of how efficiently the substance is removed, as volume per time. In general, fraction unbound refers to free concentration divided by total concentration. One may read the bioavailability as the share of a dose that reaches the circulation, judged against a reference dose that is usually intravenous. What is called half-life is the time needed for the level to fall by half in the phase considered. In series [11], `Cc1cn(-c2ccc3n(c2=O)CCN(C[C@@]24C[C@@H]2C(C)(C)Oc2ccc(C(F)(F)F)cc24)C3=O)cn1` showed a Cmax of 90.4 µM. Besides, the EC50 at 5 min in series [1] is above 30 µM. In addition, the results for the Activity entry in series [12], in [18] and in [23] were “Non-Toxic”, 62% and 40%, respectively. Also, the microsomal CLint in series [2] amounted to 34.5 µL/min/mg. In addition, the results for the “Drug uptake(free)” value in series [13] and in series [14] were 11 nM and 67 nM, respectively. The IC50 at 5 min in series [3] and in series [4] was above 30 µM throughout. The compound further came in with a fCmax in series [15] of 1620 nM. Also, the clearance in series [16] is 1.58 L/h/kg. The figures for the fraction unbound in series [17] and in [21] were 0.018 and 0.0054, respectively. In addition, the Kp in series [19] was 0.76. Further, the “%max” value in series [20] turned out to be 40%. Besides, the bioavailability in series [22] is 67%. This compound also gave a half-life in series [24] of 1.6 h.
In the case of `Cc1cn(-c2ccc3n(c2=O)CCN(CC2=CC(C)(C)Oc4ccc(C(F)(F)F)cc42)C3=O)cn1`, the microsomal CLint in series [2] turned out to be 47.8 µL/min/mg. In series [5], the IC50 is 0.013 µM. For the same compound, in [7], the efflux ratio at 5 h, 2 µM turned out to be 2.
Consider `Cc1cn(-c2ccc3n(c2=O)CCN(CC2CCOc4ccc(C(F)(F)F)cc42)C3=O)cn1` (stereo unspecified), for which the microsomal CLint in series [2] was 37.6 µL/min/mg. For the same compound, the IC50 in series [5] turned out to be 0.322 µM. Moreover, the efflux ratio at 5 h, 2 µM in series [7] stood at 1.9.
Consider `Cc1cn(-c2ccc3n(c2=O)CCN(C[C@@]24C[C@@H]2COc2ccc(C(F)(F)F)cc24)C3=O)cn1`, for which the microsomal CLint in series [2] was 37.9 µL/min/mg. In addition, in series [5], the IC50 is 0.0056 µM. For the same compound, in [7], the efflux ratio at 5 h, 2 µM worked out at 2.4.
As for `Cc1cn(-c2ccc3n(c2=O)CCN([C@H](C)C2=CC(C)(C)Oc4ccc(C(F)(F)F)cc42)C3=O)cn1`, the microsomal CLint in [2] was found to be 242 µL/min/mg. For the same compound, the IC50 in series [5] came out at 0.801 µM. In addition, the efflux ratio at 5 h, 2 µM in [7] amounted to 1.8.
In the case of `Cc1cn(-c2ccc3n(c2=O)CCN(C[C@@]24C[C@@H]2COc2ccc(Cl)cc24)C3=O)cn1`, in [2], the microsomal CLint came out at 43.9 µL/min/mg. Also, the IC50 in series [5] turned out to be 0.063 µM. In addition, the efflux ratio at 5 h, 2 µM in series [7] worked out at 1.8.
As for `Cc1cn(-c2ccc3n(c2=O)CCN(CC2=CC(C)(C)Oc4ccc(Cl)cc42)C3=O)cn1`, the IC50 in series [5] amounted to 0.053 µM. Moreover, in series [7], the efflux ratio at 5 h, 2 µM turned out to be 1.9.
Take `Cc1cn(-c2ccc3n(c2=O)CCN(C[C@]24C[C@H]2COc2ccc(C(F)(F)F)cc24)C3=O)cn1`: in [2], the microsomal CLint worked out at 70.5 µL/min/mg. The IC50 in series [5] amounted to 0.129 µM. Besides, in series [7], the efflux ratio at 5 h, 2 µM came to 1.9.
Turning to `Cc1cn(-c2ccc3n(c2=O)CCN(CC2=CCOc4ccc(C(F)(F)F)cc42)C3=O)cn1`, in series [2], the microsomal CLint was determined as 108 µL/min/mg. The IC50 in series [5] stood at 0.03 µM. Also, in [7], the efflux ratio at 5 h, 2 µM was determined as 1.7.
Take `Cc1cn(-c2ccc3n(c2=O)CCN(C[C@@]24C[C@@H]2C(C)(C)Oc2ccc(OC(F)(F)F)cc24)C3=O)cn1`: the Cmax in series [11] was 60.9 µM. In addition, the EC50 at 5 min in series [1] is above 30 µM. The Activity result in [12] was “Non-Toxic”. Moreover, the microsomal CLint in series [2] worked out at 42.4 µL/min/mg. Moreover, the IC50 at 5 min in series [3] and in series [4] was above 30 µM throughout. Further, in [15], the fCmax came to 670 nM. Moreover, in [5], the 50% inhibitory concentration (IC50) stood at 0.0051 µM. Besides, in series [7], the efflux ratio at 5 h, 2 µM worked out at 2.1.
Compound `Cc1cn(-c2ccc3n(c2=O)CCN([C@@H](C)C2=CC(C)(C)Oc4ccc(OC(F)(F)F)cc42)C3=O)cn1` had a fCmax in series [25] of 620 nM. In [1], the EC50 at 5 min stood at 1.37 µM. In series [2], the microsomal CLint was 25.7 µL/min/mg. Moreover, in series [26], the Activity result is “Toxic”. Further, the IC50 at 5 min is 2.48 µM in [3] and 1.62 µM in series [4]. The IC50 in series [5] came to 0.006 µM. This compound also registered a peak concentration (Cmax) in [27] of 17.7 µM. Moreover, in series [7], the efflux ratio at 5 h, 2 µM was 1.9. In addition, the Ratio in [28] is reported as 4.
With `COc1ccc2c(c1)[C@]1(CN3CCn4c(ccc(-n5cnc(C)c5)c4=O)C3=O)C[C@@H]1CO2`, in series [2], the microsomal CLint was 33.7 µL/min/mg. Further, the IC50 in series [5] was 0.181 µM. In addition, the efflux ratio at 5 h, 2 µM in [7] is 2.2.

Values taken from ChEMBL document CHEMBL4251542, “Discovery of cyclopropyl chromane-derived pyridopyrazine-1,6-dione γ-secretase modulators with robust central efficacy” (Medchemcomm, 2017).
